# Compound activity (PubChem BioAssay)
# Compounds with a hit are over-represented: about 7.4% of the library has one in this group of screens.
# JNK3 inh: JNK3 kinase activity inhibitors, primary screen, biochemical, human, purified enzyme; Mitogen-activated protein kinase 10 (Homo sapiens), P53779; AID 746, 2007; HTS; hit rate 0.61% among 60,000; inhibition, % at 8 µM; in the data active means inhibition above about 17%;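 further: 0% = DMSO and 100% = reference inhibitor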
# S1P1 ag pot: S1P1 agonists and agonism potentiators, primary screen, cell-based, primary and confirmation screens, CRE-bla reporter | S1P1 CRE-bla cells, forskolin, beta-lactamase FRET, potentiator mode; S1P1 agonist co-added at EC20, 2 nM; 100% = saturating reference agonist, 0% = basal | hit rate 0.57% among 56,000 | activation, % at 9.5 µM | AID 449, 2006 | Sphingosine 1-phosphate receptor 1 (Homo sapiens), P21453;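 active means activation above a cutoff set at the mean activation of all tested compounds plus 3 SD, cut at about 54% in these data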;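 further: forskolin at 4 µM as EC80 and the EC20 agonist is SEW2871; 100% = SEW2871 at its EC100 plus forskolin at EC80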
# Target sequence (P21453 whole entry, looked up): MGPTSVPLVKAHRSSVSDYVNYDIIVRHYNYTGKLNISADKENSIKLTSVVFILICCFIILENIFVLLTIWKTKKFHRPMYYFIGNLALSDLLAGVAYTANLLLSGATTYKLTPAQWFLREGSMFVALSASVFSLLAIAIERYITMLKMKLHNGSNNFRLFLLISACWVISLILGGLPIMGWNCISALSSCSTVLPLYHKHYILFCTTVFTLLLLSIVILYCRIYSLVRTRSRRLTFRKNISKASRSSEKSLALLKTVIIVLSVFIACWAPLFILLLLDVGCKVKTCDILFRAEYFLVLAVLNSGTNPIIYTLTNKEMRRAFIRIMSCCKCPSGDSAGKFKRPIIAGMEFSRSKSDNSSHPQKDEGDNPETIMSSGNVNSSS
# Jurkat tox 60K: cytotoxicity toward Jurkat T cells, primary screen, cytotoxicity control, cell-based, Jurkat E6.1, 60K MLSMR library; inhibition, % at 4 µM; hit rate 1.2% among 56,000; Jurkat E6.1 viability, ATP luminescence, 48 h;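 active means inhibition above the mean inhibition of all tested compounds plus 3 SD, cut at about 28% in these data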
# M1 agonist: M1 muscarinic receptor agonists, primary screen, CHO-M1 cells, Fluo-4 calcium, agonist mode; Muscarinic acetylcholine receptor M1; Fluo-4 calcium fluorescence; stronger effect = higher value; B-score at 10 µM; hit rate 3% among 64,000; AID 626, 2007;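 active means fluorescence rise, raw or as B-score row- and column-corrected plate score, outside the 99.7% band of its plate's samples, either direction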
# S1P3 agonist: human S1P3 receptor agonists, primary screen, cell-based, primary and confirmation, NFAT-BLA reporter; Sphingosine 1-phosphate receptor 3 (Homo sapiens), Q99500; S1P3 NFAT-BLA reporter cells, agonism, FRET ratio; relative to 1 µM S1P, basal subtracted; activation, % at 4.5 µM; hit rate 0.1% among 60,000; AID 373, 2006;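 active means activation above the screen-wide mean plus 3 SD, cut at about 4.5% in these data, passing the limit was not always enough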
#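 Material: Human S1P3 NFAT-BLA reporter CHO cells | Incubation: Overnight plating, 4 h compound 37 °C, 2 h substrate RT | Signal: FRET β-lactamase substrate fluorescence, excitation 405 nm, 460/535 nm emission ratio, background-subtracted | Compound: 4.5 µM final, single dose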
# M1 antag: antagonists of rat M1 muscarinic receptor; CHO-M1 cells, Fluo-4 calcium, ACh EC80 antagonist mode; stronger effect = lower value; B-score at 10 µM; hit rate 3.4% among 64,000;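 active means calcium fluorescence response, raw or row-and-column corrected B-score, differing from the plate sample mean either way at a set confidence level, mostly lower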
# M1 antag conf: rat M1 muscarinic receptor antagonists, confirmation, CHO cells, Fluo-4 calcium, duplicate; AID 677, 2007; calcium response (max-min fluorescence) at 10 µM; ACh EC80 antagonism; stronger effect = lower value; shares compounds with M1 antag; hit rate 43% among 1,700;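 active means calcium response below the same-plate mean of wells given acetylcholine alone at its 80%-effect dose, minus 3 SD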;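 further: raw fluorescence intensity difference in arbitrary instrument units and not normalized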
# mGluR4 antag: human mGluR4 response to M1 antagonist hits, M1 allosteric modulator project, cell-based, antagonist mode, secondary assay 1 | shares compounds with M1 antag | CHO-mGluR4 calcium flux, Fluo-4 fluorescence, glutamate EC80; stronger effect = lower value | fluorescence response (max-min) at 10 µM | hit rate 0.9% among 1,700 | AID 678, 2007;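 active means fluorescence response below the plate's average for near-maximal glutamate wells, less 3 SD of those wells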;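 further: raw unnormalized fluorescence span taken in the window right after glutamate addition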
# Active calls of the source: *; · = no result given.
SMILES,JNK3 inh,S1P1 ag pot,Jurkat tox 60K,M1 agonist,S1P3 agonist,M1 antag,M1 antag conf,mGluR4 antag
CCOC(=O)c1nnc2cc(-c3ccccc3)nn2c1C,5,9,2,0.79,1,-2.6*,640,231
COc1ccc(S(=O)(=O)Nc2cccc(SC)c2)cc1OC,3,0,10,-1.9,-1,-0.2,·,·
O=C(NCc1ccccc1)N1CCC(n2cnc3cc(F)ccc32)CC1,16,14,1,-0.054,0,0.47,·,·
NC(=O)COc1ccc(=O)n(-c2ccccc2)n1,3,0,1,-0.76,-1,-2.4*,564,226
O=C(OCC(=O)N1CCN(C(=O)c2ccco2)CC1)c1sc2ccccc2c1Cl,·,·,·,-0.15,·,0.25,·,·
O=C1CSC(c2ccccc2F)N1CCN1CCCCC1 (stereo not drawn),5,-23,0,-0.034,0,-2.8*,481*,230
C1CCC(CNc2c3c(nc4nnnn24)CCCC3)CC1,·,·,·,-0.066,·,-2.9*,651,243
Cn1cc(S(=O)(=O)CC(=O)Nc2ccc3c(c2)OCCO3)c2ccccc21,·,·,·,-0.92,·,-1.3,·,·
Cc1cc(C)cc(OCC(O)CN2C(=O)NC(C)(C)C2=O)c1 (stereo not drawn),-5,-6,-3,0.66,0,0.86,·,·
Cc1oc(-c2cccc(Cl)c2)nc1CN1CCCC(C(=O)NC(C)c2ccc3c(c2)OCCO3)C1 (stereo not drawn),-2,50,14,1.3,-2,-0.94*,509,244
CCC(CC)C(=O)NCCc1ccc(OC)c(OC)c1,·,·,·,-0.21,·,0.52,·,·
COc1ccccc1NC(=O)N1CCc2[nH]c3ccc(Cl)cc3c2C1,-5,-14,-1,-0.089,0,0.0037,·,·
O=C(NC1=NCCS1)C12CC3CC(C1)CC(C(=O)NC1=NCCS1)(C3)C2,2,-10,0,0.73,0,-0.7,·,·
Cc1cccc(OCC(=O)Nc2ccc3c(c2)OCCO3)c1,1,-3,7,0.28,0,-5*,653,247
CSc1nnc2c(n1)OC(c1cccn1C)N(C(C)=O)c1ccccc1-2 (stereo not drawn),-7,8,-8,0.36,-1,-5.7*,158*,201
CCN1CCN(Cc2ccc(OCc3ccccc3)cc2)CC1,2,·,6,-0.62,-1,-4.4*,345*,178
CCCCN(CC)CCNc1c(N2CCN(C(=O)OCC)CC2)c(=O)c1=O,4,-4,-3,-0.0065,-1,-2.1*,608,234
O=C(CCC1CCCC1)N1CCN(C(=O)c2ccco2)CC1,3,·,0,0.14,-1,-3*,654,237
Cc1nc(Nc2ncc3c(n2)CC(C)(C)CC3=O)nc2ccccc12,2,-10,·,-0.81,0,0.56,·,·
COC(=O)c1[nH]c2ccc(Br)cc2c1NC(=O)CN1CCN(C2CCCCC2)CC1,-4,0,3,0.6,1,-7.5*,324*,256
COc1ccc(N2C(=O)CC(NCc3cccc(F)c3)C2=O)cc1 (stereo not drawn),-3,·,-3,0.055,-1,0.19,·,·
CC(C)OCCCNC(=O)c1cc2c(s1)CS(=O)(=O)C2,·,·,·,-0.0011,·,-4.6*,625,239
O=C(O)C1C2C=CC(C2)C1C(=O)NC1CCN(Cc2ccccc2)CC1 (stereo not drawn),-5,-10,-1,-0.015,0,-0.08,·,·
OC(COCc1ccco1)CN1CCN(C(c2ccccc2)c2ccccc2)CC1 (stereo not drawn),0,2,11,-0.99,-1,-17*,123*,252
CCOC(=O)N1CCN(C(=O)CN2C(=O)COc3ccc(C(C)(C)C)cc32)CC1,-1,3,2,0.0079,1,0.0023,·,·
SMILES,JNK3 inh,S1P1 ag pot,Jurkat tox 60K,M1 agonist,S1P3 agonist,M1 antag,M1 antag conf,mGluR4 antag
CCOC(=O)N1CCN(CC(O)COCC2=CCC3CC2C3(C)C)CC1 (stereo not drawn),1,-22,0,-1.8,0,-6.3*,456*,272
C=CCn1c(SCC(=O)c2ccc(NS(=O)(=O)c3ccccc3)cc2)nnc1-c1cccs1,1,18,·,0.53,-2,0.17,·,·
COc1ccc2cc(CN(Cc3cccnc3)S(=O)(=O)c3ccccc3)c(=O)[nH]c2c1,-8,2,12,0.94,0,-2.4*,591,242
COCCCn1c(=N)c(C(=O)NCc2ccc3c(c2)OCO3)cc2c(=O)n3cccc(C)c3nc21,2,-21,-2,0.61,-1,-7.1*,90*,204
Cc1cc(C)n(-c2ncnc3sc4c(c23)CCCC4)n1,12,-1,-2,-0.055,-1,-0.45,·,·
CCOc1ccc2nc(N3CCC(C(=O)N4CCN(c5ccccn5)CC4)CC3)sc2c1,1,20,35*,0.87,-1,-2.4*,411,198
O=C(Nc1ccccc1)c1cccnc1N1CCOCC1,-7,7,-7,0.53,-1,-3.3*,709,258
CC(=O)Nc1cc2c(=O)n(Cc3ccccc3)c(C)nc2cc1N1CCOCC1,-9,-14,7,-0.85,-1,0.21,·,·
COc1cc2cc(CN(CCCO)S(=O)(=O)c3ccccc3)c(=O)[nH]c2cc1OC,-7,-14,1,0.0065,-1,-0.54,·,·
COc1ccc(C2C(CC(=O)O)=C(O)C(=O)N2c2ccccc2)cc1 (stereo not drawn),2,17,3,-0.63,-2,0.32,·,·
CCN1CCN(c2ccc(NC(=O)c3cccc4ncccc34)cc2)CC1,-7,8,8,-0.36,0,-5.1*,499,249
COc1ccc(OC)c(Nc2cc(C)nc3nc(C)nn23)c1,-5,-36,25,0.48,-1,0.19,·,·
CN(CC(=O)Nc1nccs1)S(=O)(=O)c1ccc(F)cc1,-1,15,3,-0.45,-1,0.75,·,·
Cc1c(C(=O)Nc2ccccn2)oc2ccccc12,-1,-14,2,0.003,0,0.081,·,·
